ChEMBL document CHEMBL3091343, “Nicotinamide phosphoribosyltransferase inhibitors, design, preparation, and structure-activity relationship” (J Med Chem, 2013)
Activity calls are given as the source filed them. The rule behind the calls is not given here.

Key:
[1] = test system: A2780; experiment: Ratio of APO866 to compound for antitumor activity against human A2780 cells xenografted in NMRI/nude mouse; assay type: functional
[2] = test system: A2780; experiment: Antitumor activity against human A2780 cells xenografted in NMRI/nude mouse assessed as tumor growth inhibition at 1.25 mg/kg, ip bid administered for 5 days measured at day 14 relative to vehicle-treated control; assay type: functional; settings: route intraperitoneal
Procedure, shortened: (§1)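 A2780 xenografts started from small tumours (about 100 mm³). Dosing was i.p. bid on days 0-4. Tumour volume was estimated as width²×length/2 and compared at day 14 with vehicle-treated animals as T/C%.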

[3] = test system: A2780; experiment: Antitumor activity against human A2780 cells xenografted in NMRI/nude mouse assessed as tumor growth inhibition at 2.5 mg/kg, ip bid administered for 5 days measured at day 14 relative to vehicle-treated control; assay type: functional; settings: route intraperitoneal; procedure, shortened: as §1
[4] = test system: A2780; experiment: Antitumor activity against human A2780 cells xenografted in NMRI/nude mouse assessed as tumor growth inhibition at 0.63 mg/kg, ip bid administered for 5 days measured at day 14 relative to vehicle-treated control; assay type: functional; settings: route intraperitoneal; procedure, shortened: as §1
[5] = test system: A2780; experiment: Antitumor activity against human A2780 cells xenografted in NMRI/nude mouse assessed as tumor growth inhibition at 5 to 10 mg/kg, ip bid administered for 10 days measured during compound administration; assay type: functional, organism-based
Procedure, shortened: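 Mice bearing large A2780 xenografts were dosed i.p. bid at 5 and 10 mg/kg. Toxic signs were scored as body weight loss and reduced activity level compared with control mice. Tumour volume was estimated as width²×length/2.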

[6] = test system: A2780; experiment: Antitumor activity against human A2780 cells xenografted in NMRI/nude mouse containing large tumors assessed as tumor growth inhibition at 3 mg/kg, ip bid administered on day 1 to 4 and day 7 to 11 measured during compound administration; assay type: functional, organism-based; design: dose 3 mg/kg
[7] = test system: SK-OV-3; experiment: Cytotoxicity against human SKOV3 cells by clonogenic assay; assay type: functional, cell-based
[8] = Cytotoxicity against human NYH cells by clonogenic assay; assay type: functional, cell-based
[9] = test system: PC-3; experiment: Cytotoxicity against human PC3 cells by clonogenic assay; assay type: functional, cell-based
[10] = test system: MCF7; experiment: Cytotoxicity against human MCF7 cells after 96 hrs by clonogenic assay; assay type: functional, cell-based; settings: MCF7, 96 h
Procedure, shortened: (§2)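 Cells were exposed to compound for the indicated time and then seeded in 3% agar over a sheep erythrocyte feeder layer. Plates were cultured 14–21 days at 37 °C, and colonies were counted with a digital colony counter.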

[11] = test system: MCF7; experiment: Cytotoxicity against human MCF7 cells after 24 hrs by clonogenic assay; assay type: functional, cell-based; settings: MCF7, 24 h; procedure, shortened: as §2
[12] = test system: DU-145; experiment: Cytotoxicity against human DU145 cells by clonogenic assay; assay type: functional, cell-based
[13] = test system: A-431; experiment: Cytotoxicity against human A431 cells by clonogenic assay; assay type: functional, cell-based
[14] = test system: A2780; experiment: Cytotoxicity against human A2780 cells after 24 hrs by clonogenic assay; assay type: functional, cell-based; settings: A2780, 24 h; procedure, shortened: as §2
[15] = test system: HCT-116; experiment: Resistance factor, ratio of IC50 for APO866-resistant human HCT116 cells to IC50 for human HCT116 cells; assay type: functional
[16] = test system: HCT-116; experiment: Cytotoxicity against APO866-resistant human HCT116 cells assessed as growth inhibition after 72 hrs by WST-1 assay; assay type: functional, cell-based; settings: HCT-116, 72 h
[17] = test system: HCT-116; experiment: Cytotoxicity against human HCT116 cells assessed as growth inhibition after 72 hrs by WST-1 assay; assay type: functional, cell-based; settings: HCT-116, 72 h
[18] = test system: MCF7; experiment: Cytotoxicity against human MCF-7 cells assessed as growth inhibition after 72 hrs by WST-1 assay; assay type: functional, cell-based; settings: MCF7, 72 h
[19] = test system: A2780; experiment: Cytotoxicity against human A2780 cells assessed as growth inhibition after 72 hrs by WST-1 assay; assay type: functional, cell-based; settings: A2780, 72 h
[20] = test system: Mus musculus; experiment: Toxicity in human A2780 cells xenografted NMRI/nude mouse containing small tumors assessed as effect on body weight at 15 mg/kg, ip bid administered for 10 days; assay type: organism-based; design: dose 15 mg/kg, route intraperitoneal; settings: in vivo, 240 h
Procedure, shortened: (§3)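 A2780 xenografts were dosed i.p. bid at 15 mg/kg. Large tumours (start 500 mm³) were dosed on days 0-4 + 7-11; small tumours (start 100 mm³) on days 0-9. Tumour volume was calculated as width²×length/2 from caliper diameters, and body weight was recorded during treatment. Tumours were followed after treatment up to the maximum allowed size of 1000 mm³.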

[21] = test system: A2780; experiment: Antitumor activity against human A2780 cells xenografted in NMRI/nude mouse assessed as tumor growth inhibition at 15 mg/kg, ip bid administered for 5 days measured at day 14 relative to vehicle-treated control; assay type: functional; settings: route intraperitoneal
[22] = test system: A2780; experiment: Antitumor activity against human A2780 cells xenografted in NMRI/nude mouse containing large tumors assessed as tumor growth inhibition at 15 mg/kg, ip bid administered on day 1 to 4 and day 7 to 11 measured after compound treatment; assay type: functional, organism-based; design: dose 15 mg/kg; procedure, shortened: as §3
[23] = test system: A2780; experiment: Antitumor activity against human A2780 cells xenografted in NMRI/nude mouse containing small tumors assessed as tumor growth inhibition at 15 mg/kg, ip bid administered for 10 days measured after compound treatment; assay type: functional, organism-based; design: dose 15 mg/kg; procedure, shortened: as §3
[24] = test system: A2780; experiment: Antitumor activity against human A2780 cells xenografted in NMRI/nude mouse containing large tumors assessed as tumor growth inhibition at 15 mg/kg, ip bid administered on day 1 to 4 and day 7 to 11 measured during compound administration; assay type: functional, organism-based; design: dose 15 mg/kg; procedure, shortened: as §3
[25] = test system: A2780; experiment: Antitumor activity against human A2780 cells xenografted in NMRI/nude mouse containing small tumors assessed as tumor growth inhibition at 15 mg/kg, ip bid administered for 10 days measured during compound administration; assay type: functional, organism-based; design: dose 15 mg/kg; procedure, shortened: as §3
[26] = AUC in NMRI mouse at 50 mg/kg, iv; assay type: ADME, organism-based; design: dose 50 mg/kg, route intravenous; settings: plasma
Procedure, shortened: (§4)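 Mouse PK after a single i.v. dose. Plasma proteins were precipitated with acetonitrile containing internal standard (3:1 v/v). Samples were analysed by UPLC-MS/MS on a C18 column at 40°C with an acetonitrile–0.05% formic acid gradient, using positive electrospray MRM. Parameters were derived by non-compartmental analysis.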

[27] = Clearance in NMRI mouse at 50 mg/kg, iv; assay type: ADME, organism-based; design: dose 50 mg/kg, route intravenous; settings: in vivo; procedure, shortened: as §4
[28] = Apparent volume of distribution in NMRI mouse at 50 mg/kg, iv; assay type: ADME, organism-based; design: dose 50 mg/kg, route intravenous; settings: in vivo, read-out: Vz; procedure, shortened: as §4
[29] = Cmax in NMRI mouse at 50 mg/kg, iv; assay type: ADME, organism-based; design: dose 50 mg/kg, route intravenous; settings: in vivo; procedure, shortened: as §4
[30] = Tmax in NMRI mouse at 50 mg/kg, iv; assay type: ADME, organism-based; design: dose 50 mg/kg, route intravenous; settings: in vivo; procedure, shortened: as §4
[31] = Half life in NMRI mouse at 50 mg/kg, iv; assay type: ADME, organism-based; design: dose 50 mg/kg, route intravenous; settings: in vivo; procedure, shortened: as §4
[32] = Toxicity in ip dosed NMRI mouse assessed as blood cell count administered as bid for 5 days; assay type: organism-based; settings: in vivo
[33] = Toxicity in ip dosed NMRI mouse assessed as body weight loss administered as bid for 5 days; assay type: organism-based; settings: in vivo
[34] = test system: A2780; experiment: Cytotoxicity against human A2780 cells after 16 hrs by clonogenic assay; assay type: functional, cell-based; settings: A2780, 16 h; procedure, shortened: as §2
[35] = molecular target: Nicotinamide phosphoribosyltransferase (Homo sapiens, UniProt P43490); experiment: Inhibition of NAMPT in human HepG2 cells using [14C]-nicotinamide/PRPP as substrate assessed as formation of [14C]-nicotinamide mononucleotide after 1 hr by liquid scintillation counting analysis; assay type: cell-based
Chain of Nicotinamide phosphoribosyltransferase (P43490 whole entry): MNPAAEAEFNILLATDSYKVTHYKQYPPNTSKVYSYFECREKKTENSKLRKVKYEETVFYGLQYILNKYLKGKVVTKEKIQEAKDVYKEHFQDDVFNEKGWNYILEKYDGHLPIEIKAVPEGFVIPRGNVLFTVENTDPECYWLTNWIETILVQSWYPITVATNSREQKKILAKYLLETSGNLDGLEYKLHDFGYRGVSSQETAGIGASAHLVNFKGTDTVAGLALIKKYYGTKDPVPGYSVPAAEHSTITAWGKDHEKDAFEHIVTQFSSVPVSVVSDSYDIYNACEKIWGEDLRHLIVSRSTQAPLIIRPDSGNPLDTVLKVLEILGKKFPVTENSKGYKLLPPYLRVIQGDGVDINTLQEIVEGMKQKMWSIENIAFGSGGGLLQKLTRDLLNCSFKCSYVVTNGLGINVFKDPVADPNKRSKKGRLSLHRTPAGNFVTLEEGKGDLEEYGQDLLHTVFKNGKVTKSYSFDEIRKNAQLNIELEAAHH

[36] = test system: Mus musculus; experiment: Toxicity in human A2780 cells xenografted NMRI/nude mouse containing large tumors assessed as effect on body weight at 15 mg/kg, ip bid administered on day 1 to 4 and day 7 to 11; settings: in vivo
[37] = Cytotoxicity against human W1L2 cells assessed as growth inhibition after 72 hrs by trypan blue assay; assay type: functional, cell-based; settings: WIL2, 72 h

N#C/N=C(\NCCCCCCS(=O)(=O)N(OCCN1CCOCC1)C1CCCCC1)Nc1ccncc1
Ratio [1]: 12
T/C [2]: 40%
T/C [3]: 24%
T/C [4]: 82%
TGI [5]: Active
TGI [6]: Active
IC50 [7]: 9.9 nM
IC50 [8]: 0.3 nM
IC50 [9]: 0.53 nM
IC50 [10]: 1.9 nM
IC50 [11]: > 50 nM
IC50 [12]: > 50 nM
IC50 [13]: > 50 nM
IC50 [14]: 0.55 nM
Ratio IC50 [15]: 128
IC50 [16]: > 5000 nM
IC50 [17]: 1.9 nM
IC50 [18]: 0.33 nM
IC50 [19]: 0.025 nM

N#C/N=C(\NCCCCCCS(=O)(=O)N(CCF)OCC1CCCCC1)Nc1ccncc1
Activity [20]: Non-toxic
T/C [21]: 52%
TGI [22]: inactive
TGI [23]: inactive
TGI [24]: Active
TGI [25]: Active
AUC [26]: 47500 ng·h/mL
clearance [27]: 17.5 mL/min/kg
Vd [28]: 0.547 L/kg
Cmax [29]: 78.5 µg/mL
Tmax [30]: 4.8 min
half-life [31]: 21.6 min
MTD at 120 h [32]: < 10 mg/kg
MTD at 120 h [33]: < 10 mg/kg
IC50 [7]: 3.4 nM
IC50 [8]: 0.05 nM
IC50 [9]: 0.35 nM
IC50 [10]: 0.98 nM
IC50 [11]: > 50 nM
IC50 [12]: 6.39 nM
IC50 [34]: 0.43 nM
IC50 [35]: 3.2 nM
Ratio IC50 [15]: 128
IC50 [16]: > 5000 nM
IC50 [17]: 3.6 nM
IC50 [18]: 0.1 nM
IC50 [19]: 0.052 nM
Activity [36]: Non-toxic

C#CCN(Cc1cc2c(O)nc(C)nc2cc1Br)c1ccc(C(=O)NCc2cccnc2)cc1
IC50 [37]: 2.8 nM
